Experimental data gathered from unrelated publications.
Lines come from different studies, so protocols differ.
MGLL: Monoglyceride lipase (MGLL, Homo sapiens, UniProt Q99685)
HLA class I histocompatibility antigen, B alpha chain: HLA class I histocompatibility antigen, B alpha chain (Homo sapiens, UniProt P01889)
blaNDM-1: Metallo-beta-lactamase type 2 (blaNDM-1, Klebsiella pneumoniae, UniProt C7C422)
HTR2B: 5-hydroxytryptamine receptor 2B (HTR2B, Homo sapiens, UniProt P41595)
dxs: 1-deoxy-D-xylulose-5-phosphate synthase (dxs, Deinococcus radiodurans, UniProt Q9RUB5)

Structure (SMILES) | target | observed | mode | method | pH | setting | IC50 [µM]
NC(=O)c1cccc(-c2cccc(OC(=O)NC3CCCCC3)c2)c1 | MGLL | enzyme activity | inhibitor | absorbance |  |  | > 10
COc1cc(CC(C)N)c(OC)cc1I (racemic) | 5-hydroxytryptamine receptor 2C (HTR2C, Homo sapiens, UniProt P28335) | ligand displacement |  | radioligand |  |  | 0.00046
CC(C)[C@H](NC(=O)[C@@H](NC(=O)[C@H](CCCNC(=N)N)NC(=O)[C@H](C)NC(=O)[C@H](C)NC(=O)[C@H](CCC(=O)O)NC(=O)[C@H](CO)NC(=O)[C@H](C)NC(=O)[C@@H](N)Cc1ccccc1)C(C)C)C(=O)O | HLA class I histocompatibility antigen, B alpha chain | ligand displacement |  | radioligand |  |  | 8.55
Ic1ccccc1CN[C@@H]1C2CCN(CC2)[C@@H]1C(c1ccccc1)c1ccccc1 (racemic) | Substance-P receptor (TACR1, Homo sapiens, UniProt P25103) | ligand displacement |  | radioligand |  |  | 0.00725
CCN(CC)C(=O)N[C@@H]1C[C@@H]2c3cccc4[nH]cc(c34)C[C@H]2N(C)C1 | blaNDM-1 | enzyme activity | inhibitor |  |  |  | > 30
COc1nn([C@@H](C)c2ccc(CC(C)C)cc2)c(=O)o1 | Fatty-acid amide hydrolase 1 (FAAH, Homo sapiens, UniProt O00519) | enzyme activity | inhibitor |  |  | cell membranes | 0.011
CC(=O)c1cc(O)c2ccccc2c1O | mRNA cap guanine-N(7) methyltransferase (RNMT, Homo sapiens, UniProt O43148) | enzyme activity | inhibitor |  |  |  | 63.3
C[C@H](N)Cn1ncc2ccc3c(c21)CCCO3 | D(3) dopamine receptor (Drd3, Rattus norvegicus, UniProt P19020) | ligand displacement |  | radioligand |  |  | 7.2
CCCCCNC(=N)N/N=C/c1c[nH]c2ccc(OC)cc12 | HTR2B | ligand displacement |  | radioligand |  |  | 0.008
CSCC[C@H](NC(=O)[C@H](C)NC(=O)[C@H](CC(C)C)NC(=O)[C@H](C)NC(=O)[C@H](Cc1c[nH]c2ccccc12)NC(=O)[C@H](C)NC(=O)[C@@H](NC(=O)[C@@H]1CCCN1C(=O)[C@H](CO)NC(=O)[C@H](CO)NC(=O)[C@@H](N)CO)C(C)C)C(=O)N[C@@H](CCCNC(=N)N)C(=O)O | dxs | enzyme activity | inhibitor | absorbance |  |  | 9.5
COc1cc(CC(C)N)c(OC)cc1I (racemic) | HTR2B | ligand displacement |  | radioligand |  |  | 0.0031
O=C(O)c1ccccn1 | blaNDM-1 | enzyme activity | inhibitor | fluorescence |  |  | 84
CSCC[C@H](NC(=O)[C@H](CCC(N)=O)NC(=O)[C@H](C)NC(=O)[C@H](CO)NC(=O)[C@@H](N)CO)C(=O)N[C@@H](CC(N)=O)C(=O)N[C@@H](CC(C)C)C(=O)N[C@@H](CC(N)=O)C(=O)N[C@H](C(=O)N[C@@H](Cc1ccccc1)C(=O)N[C@@H](CC(C)C)C(=O)N[C@@H](CC(N)=O)C(=O)O)[C@@H](C)O | dxs | enzyme activity | inhibitor | absorbance | pH 7.6 |  | > 1000
c1ccc(CNCc2ccccn2)nc1 | blaNDM-1 | enzyme activity | inhibitor | fluorescence |  |  | 2.6
CSCC[C@H](NC(=O)[C@@H](NC(=O)[C@@H](NC(=O)[C@H](CC(C)C)NC(=O)[C@H](CC(N)=O)NC(=O)[C@H](CC(N)=O)NC(=O)[C@@H](NC(=O)[C@H](C)NC(=O)[C@@H](N)CC(C)C)[C@@H](C)O)C(C)C)C(C)C)C(=O)O | HLA class I histocompatibility antigen, B alpha chain | ligand displacement |  | radioligand |  |  | 0.055
OCC(S)CS (stereo not shown) | blaNDM-1 | enzyme activity | inhibitor | fluorescence |  |  | 4.21
OCCN(CCO)c1nc(N2CCCCC2)c2nc(N(CCO)CCO)nc(N3CCCCC3)c2n1 | blaNDM-1 | enzyme activity | inhibitor |  |  |  | > 10
CC(C)[C@H](NC(=O)[C@@H](NC(=O)[C@@H](NC(=O)[C@@H](NC(=O)[C@@H](NC(=O)[C@H](Cc1ccccc1)NC(=O)[C@H](CCC(=O)O)NC(=O)[C@@H](N)CC(=O)O)C(C)C)C(C)C)C(C)C)[C@@H](C)O)C(=O)O | HLA class I histocompatibility antigen, B alpha chain | ligand displacement |  | radioligand |  |  | 52.8
CN(Cc1ccccc1)C(=O)Oc1nsnc1N1CCCCC1 | MGLL | enzyme activity | inhibitor |  |  |  | 5.6
CC[C@H](C)[C@H](NC(=O)[C@@H]1CCCN1C(=O)[C@@H](NC(=O)[C@H](CC(C)C)NC(=O)[C@H](CCC(N)=O)NC(=O)[C@H](Cc1ccccc1)NC(=O)[C@H](C)NC(=O)[C@@H](N)CCCCN)[C@@H](C)O)C(=O)N[C@@H](C)C(=O)N[C@H](C(=O)O)C(C)C | HLA class I histocompatibility antigen, B alpha chain | ligand displacement |  | radioligand |  |  | 8.6
C[C@H](N)[C@H](O)c1cccc(O)c1 | HTR2B | calcium signal | antagonist | fluorescence |  |  | 7.38
CSCC[C@H](NC(=O)[C@H](Cc1c[nH]c2ccccc12)NC(=O)CNC(=O)[C@H](Cc1ccc(O)cc1)NC(=O)[C@H](C)NC(=O)[C@@H](CCC(=O)O)NC(=O)CN1CCN(CC(=O)O)CCN(CC(=O)O)CCN(CC(=O)O)CC1)C(=O)N[C@@H](CC(=O)O)C(=O)N(C)[C@@H](Cc1ccccc1)C(N)=O | Gastrin/cholecystokinin type B receptor (CCKBR, Homo sapiens, UniProt P32239) | ligand displacement |  | radioligand |  |  | 0.0404
